Test results taken from ChEMBL document CHEMBL1134346, “Labeling and evaluation of N-[11C]methylated quinoline-2-carboxamides as potential radioligands for visualization of peripheral benzodiazepine receptors” (J Med Chem, 2001).

What was measured:
[1] = species on record: Rattus norvegicus; experiment: Tissue (plasma) distribution in Albino male CD rats after 90 minutes expressed as percent of injected dose per gram of organ.; assay type: ADME, organism-based; conditions: in vivo, 1.5 h
Outline: (§1)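 Male albino CD rats (225-250 g) received the 11C-labelled radioligand in saline by tail-vein injection. Three rats per time point were decapitated under light ether anaesthesia at 5, 15, 30, 60 or 90 min. Blood was collected heparinized and plasma separated by centrifugation. The pituitary was dissected from the brain. Lung, liver (three-lobe pieces) and right deltoid muscle were sampled, washed in cold saline, gamma-counted and weighed. Results are %I.D./g.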

[2] = molecular target: Translocator protein (Rattus norvegicus) (UniProt P16257); experiment: Tissue (blood) concentration of radioactivity at 30 min post-injection into Albino male CD rats after pretreatment with cold PK 11195.; assay type: functional, tissue-based
Chain of Translocator protein (Rattus norvegicus) (P16257 whole entry, looked up): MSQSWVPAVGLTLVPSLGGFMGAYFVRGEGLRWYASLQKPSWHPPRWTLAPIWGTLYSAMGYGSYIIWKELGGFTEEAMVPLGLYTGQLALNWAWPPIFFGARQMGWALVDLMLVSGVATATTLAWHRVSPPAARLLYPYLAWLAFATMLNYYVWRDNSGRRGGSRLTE
Outline: (§2)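 Separate groups of five rats received tail-vein PK 11195 (1.4-1.6 mg; 5 mg/kg) in 30 µL DMSO:EtOH 1:1, or vehicle alone, immediately before iv radioligand (90-170 µCi in saline, 0.9-1 Ci/µmol). Rats were decapitated at 30 min and tissues gamma-counted; values are %I.D./g.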

[3] = species on record: Rattus norvegicus; experiment: Tissue (spleen) distribution in Albino male CD rats after 15 minutes expressed as percent of injected dose per gram of organ.; assay type: ADME, organism-based; conditions: in vivo, 0.25 h
[4] = molecular target: Translocator protein (Rattus norvegicus) (UniProt P16257); experiment: Tissue (pituitary) concentration of radioactivity at 30 min post-injection into Albino male CD rats after pretreatment with cold PK 11195.; assay type: functional, tissue-based; conditions: Pituitary gland
Outline: (§3)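 Blocking study in male albino CD rats, five per group. Immediately before the 11C radioligand (in saline, i.v. tail vein), rats received 30 µL tail-vein PK 11195 (5 mg/kg; 1.4-1.6 mg) in DMSO:EtOH 1:1, or vehicle. Rats were decapitated at 30 min. Tissues were dissected, washed, gamma-counted and weighed as in the biodistribution study. Results are %I.D./g.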

[5] = species on record: Rattus norvegicus; experiment: Tissue (liver) distribution in Albino male CD rats after 90 minutes expressed as percent of injected dose per gram of organ.; assay type: ADME, organism-based; conditions: in vivo, 1.5 h; outline: as §1
[6] = species on record: Rattus norvegicus; experiment: Tissue (testicle) distribution in Albino male CD rats after 60 minutes expressed as percent of injected dose per gram of organ.; assay type: ADME, organism-based; conditions: in vivo, 1 h; outline: as §1
[7] = species on record: Rattus norvegicus; experiment: Tissue (lung) distribution in Albino male CD rats after 5 minutes expressed as percent of injected dose per gram of organ.; assay type: ADME, organism-based; conditions: in vivo; outline: as §1
[8] = species on record: Rattus norvegicus; experiment: Tissue (plasma) distribution in Albino male CD rats after 15 minutes expressed as percent of injected dose per gram of organ.; assay type: ADME, organism-based; conditions: in vivo, 0.25 h; outline: as §1
[9] = species on record: Rattus norvegicus; experiment: Tissue (spleen) distribution in Albino male CD rats after 5 minutes expressed as percent of injected dose per gram of organ.; assay type: ADME, organism-based; conditions: in vivo; outline: as §1
[10] = species on record: Rattus norvegicus; experiment: Tissue (muscle) distribution in Albino male CD rats after 5 minutes expressed as percent of injected dose per gram of organ.; assay type: ADME, organism-based; conditions: in vivo; outline: as §1
[11] = species on record: Rattus norvegicus; experiment: Tissue (cortex) distribution in Albino male CD rats after 15 minutes expressed as percent of injected dose per gram of organ.; assay type: ADME, organism-based; conditions: in vivo, 0.25 h
Outline: (§4)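 Radioligand given in saline into tail vein of male albino CD rats (225-250 g); 100-200 µCi per animal, 1-2 Ci/µmol at injection depending on radioligand. Three rats per time point were decapitated under light ether anaesthesia. Blood, plasma, brain regions and washed organs were weighed and gamma-counted. Uptake is %I.D./g tissue, mean ± SD.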

[12] = species on record: Rattus norvegicus; experiment: Tissue (lung) distribution in Albino male CD rats after 15 minutes expressed as percent of injected dose per gram of organ.; assay type: ADME, organism-based; conditions: in vivo, 0.25 h; outline: as §1
[13] = species on record: Rattus norvegicus; experiment: Tissue (kidney) distribution in Albino male CD rats after 30 minutes expressed as percent of injected dose per gram of organ.; assay type: ADME, organism-based; conditions: in vivo, 0.5 h; outline: as §4
[14] = species on record: Rattus norvegicus; experiment: Tissue (heart) distribution in Albino male CD rats after 90 minutes expressed as percent of injected dose per gram of organ.; assay type: ADME, organism-based; conditions: in vivo, 1.5 h; outline: as §4
[15] = species on record: Rattus norvegicus; experiment: Tissue (pituitary) distribution in Albino male CD rats after 5 minutes expressed as percent of injected dose per gram of organ.; assay type: ADME, organism-based, Pituitary gland; conditions: in vivo; outline: as §1
[16] = species on record: Rattus norvegicus; experiment: Tissue (plasma) distribution in Albino male CD rats after 30 minutes expressed as percent of injected dose per gram of organ.; assay type: ADME, organism-based; conditions: in vivo, 0.5 h; outline: as §1
[17] = species on record: Rattus norvegicus; experiment: Tissue (cerebellum) distribution in Albino male CD rats after 30 minutes expressed as percent of injected dose per gram of organ.; assay type: ADME, organism-based; conditions: in vivo, 0.5 h; outline: as §4
[18] = species on record: Rattus norvegicus; experiment: Tissue (muscle) distribution in Albino male CD rats after 60 minutes expressed as percent of injected dose per gram of organ.; assay type: ADME, organism-based; conditions: in vivo, 1 h; outline: as §1
[19] = species on record: Rattus norvegicus; experiment: Tissue (pituitary) distribution in Albino male CD rats after 90 minutes expressed as percent of injected dose per gram of organ.; assay type: ADME, organism-based, Pituitary gland; conditions: in vivo, 1.5 h; outline: as §1
[20] = species on record: Rattus norvegicus; experiment: Tissue (cortex) distribution in Albino male CD rats after 60 minutes expressed as percent of injected dose per gram of organ.; assay type: ADME, organism-based; conditions: in vivo, 1 h; outline: as §4
[21] = molecular target: Translocator protein (Rattus norvegicus) (UniProt P16257); experiment: Tissue (spleen) concentration of radioactivity at 30 min post-injection into Albino male CD rats after pretreatment with cold PK 11195.; assay type: functional, tissue-based; outline: as §3
[22] = species on record: Rattus norvegicus; experiment: Tissue (lung) distribution in Albino male CD rats after 30 minutes expressed as percent of injected dose per gram of organ.; assay type: ADME, organism-based; conditions: in vivo, 0.5 h; outline: as §1
[23] = species on record: Rattus norvegicus; experiment: Tissue (testicle) distribution in Albino male CD rats after 15 minutes expressed as percent of injected dose per gram of organ.; assay type: ADME, organism-based; conditions: in vivo, 0.25 h; outline: as §1
[24] = species on record: Rattus norvegicus; experiment: Tissue (muscle) distribution in Albino male CD rats after 90 minutes expressed as percent of injected dose per gram of organ.; assay type: ADME, organism-based; conditions: in vivo, 1.5 h; outline: as §1
[25] = species on record: Rattus norvegicus; experiment: Tissue (pituitary) concentration of radioactivity at 30 min post-injection into Albino male CD rats with vehicle.; assay type: ADME, organism-based, Pituitary gland; conditions: in vivo, 0.5 h; outline: as §3
[26] = species on record: Rattus norvegicus; experiment: Tissue (heart) distribution in Albino male CD rats after 30 minutes expressed as percent of injected dose per gram of organ.; assay type: ADME, organism-based; conditions: in vivo, 0.5 h; outline: as §4
[27] = species on record: Rattus norvegicus; experiment: Tissue (spleen) distribution in Albino male CD rats after 90 minutes expressed as percent of injected dose per gram of organ.; assay type: ADME, organism-based; conditions: in vivo, 1.5 h
[28] = species on record: Rattus norvegicus; experiment: Tissue (heart) distribution in Albino male CD rats after 60 minutes expressed as percent of injected dose per gram of organ.; assay type: ADME, organism-based; conditions: in vivo, 1 h; outline: as §4
[29] = molecular target: Translocator protein (Rattus norvegicus) (UniProt P16257); experiment: Tissue (heart) concentration of radioactivity at 30 min post-injection into Albino male CD rats after pretreatment with cold PK 11195.; assay type: functional; outline: as §2
[30] = species on record: Rattus norvegicus; experiment: Tissue (kidney) distribution in Albino male CD rats after 15 minutes expressed as percent of injected dose per gram of organ.; assay type: ADME, organism-based; conditions: in vivo, 0.25 h; outline: as §4
[31] = species on record: Rattus norvegicus; experiment: Tissue (blood) distribution in Albino male CD rats after 60 minutes expressed as percent of injected dose per gram of organ.; assay type: ADME, organism-based; conditions: in vivo, 1 h; outline: as §4
[32] = species on record: Rattus norvegicus; experiment: Tissue (spleen) distribution in Albino male CD rats after 30 minutes expressed as percent of injected dose per gram of organ.; assay type: ADME, organism-based; conditions: in vivo, 0.5 h; outline: as §1
[33] = molecular target: Translocator protein (Rattus norvegicus) (UniProt P16257); experiment: Tissue (kidney) concentration of radioactivity at 30 min post-injection into Albino male CD rats after pretreatment with cold PK 11195.; assay type: functional, tissue-based; outline: as §2
[34] = species on record: Rattus norvegicus; experiment: Tissue (cortex) distribution in Albino male CD rats after 30 minutes expressed as percent of injected dose per gram of organ.; assay type: ADME, organism-based; conditions: in vivo, 0.5 h; outline: as §4
[35] = species on record: Rattus norvegicus; experiment: Tissue (muscle) distribution in Albino male CD rats after 30 minutes expressed as percent of injected dose per gram of organ.; assay type: ADME, organism-based; conditions: in vivo, 0.5 h; outline: as §1
[36] = species on record: Rattus norvegicus; experiment: Tissue (kidney) distribution in Albino male CD rats after 90 minutes expressed as percent of injected dose per gram of organ.; assay type: ADME, organism-based; conditions: in vivo, 1.5 h; outline: as §4
[37] = species on record: Rattus norvegicus; experiment: Tissue (plasma) distribution in Albino male CD rats after 5 minutes expressed as percent of injected dose per gram of organ.; assay type: ADME, organism-based; conditions: in vivo; outline: as §1
[38] = species on record: Rattus norvegicus; experiment: Tissue (muscle) concentration of radioactivity at 30 min post-injection into Albino male CD rats with vehicle.; assay type: ADME, organism-based; conditions: in vivo, 0.5 h; outline: as §3
[39] = species on record: Rattus norvegicus; experiment: Tissue (lung) distribution in Albino male CD rats after 90 minutes expressed as percent of injected dose per gram of organ.; assay type: ADME, organism-based; conditions: in vivo, 1.5 h; outline: as §1
[40] = species on record: Rattus norvegicus; experiment: Tissue (adrenal gland) distribution in Albino male CD rats after 60 minutes expressed as percent of injected dose per gram of organ.; assay type: ADME, organism-based; conditions: in vivo, 1 h; outline: as §4

- I.D./g [1]: 0.02%
- I.D./g [2]: < 0.06%
- I.D./g [3]: 0.92%
- I.D./g [4]: < 0.07%
- I.D./g [5]: 0.27%
- I.D./g [6]: 0.09%
- I.D./g [7]: 3.09%
- I.D./g [8]: 0.05%
- I.D./g [9]: 0.5%
- I.D./g [10]: 0.11%
- I.D./g [11]: 0.07%
- I.D./g [12]: 2.01%
- I.D./g [13]: 0.77%
- I.D./g [14]: 1.23%
- I.D./g [15]: 0.22%
- I.D./g [16]: 0.03%
- I.D./g [17]: 0.09%
- I.D./g [18]: 0.12%
- I.D./g [19]: 0.2%
- I.D./g [20]: 0.04%
- I.D./g [21]: < 0.11%
- I.D./g [22]: 2.34%
- I.D./g [23]: 0.05%
- I.D./g [24]: 0.12%
- I.D./g [25]: 0.25%
- I.D./g [26]: 1.21%
- I.D./g [27]: 1.06%
- I.D./g [28]: 1.26%
- I.D./g [29]: < 0.13%
- I.D./g [30]: 0.6%
- I.D./g [31]: 0.03%
- I.D./g [32]: 1.25%
- I.D./g [33]: < 0.16%
- I.D./g [34]: 0.07%
- I.D./g [35]: 0.16%
- I.D./g [36]: 0.73%
- I.D./g [37]: 0.12%
- I.D./g [38]: 0.09%
- I.D./g [39]: 1.27%
- I.D./g [40]: 2.27%
SMILES: CCC(C)N(C)C(=O)c1nc2ccccc2c(-c2ccccc2)c1C (stereo not given)
